Results as given in ChEMBL document CHEMBL3272156, “(Vinylaryloxy)acetic acids. A new class of diuretic agents. 4. Various ((2-substituted and 2,2-disubstituted vinyl)aryloxy)acetic acids” (1976).

Columns and labels:
[1] = tested on: Canis familiaris; experiment: Diuretic activity in mongrel dog […] assessed as urine Na+ level per 6 hrs at 0.3 mg/kg, po as gelatin capsules (reference value: 2 equiv/6 hrs); assay type: functional, Canis lupus familiaris
Outline: (§1)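 Trained female mongrel dogs (8–10 kg) given 100 ml water the day before and fasted overnight. On test day they received 250 ml water orally, then 500 ml 1 h later. One hour after that, bladders were catheter-emptied and compound or placebo was given orally in gelatin capsules. Dogs were kept in metabolism cages, and spontaneous urine was pooled with catheter urine at 6 h. Volume and Na+, K+ and Cl− were measured; results are averages per dog group.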

[2] = tested on: Canis familiaris; experiment: Diuretic activity in mongrel dog […] assessed as urine Na+ level per 6 hrs at 1 mg/kg, po as gelatin capsules (reference value: 2 equiv/6 hrs); assay type: functional, Canis lupus familiaris; outline: as §1
[3] = tested on: Canis familiaris; experiment: Diuretic activity in mongrel dog […] assessed as urine Cl- level per 6 hrs at 1 mg/kg, po as gelatin capsules (reference value: 2 equiv/6 hrs); assay type: functional, Canis lupus familiaris; outline: as §1
[4] = tested on: Canis familiaris; experiment: Diuretic activity in mongrel dog assessed as urine Cl- level per 6 hrs at 0.3 mg/kg, po as gelatin capsules (reference value: 2 equiv/6 hrs)
[5] = tested on: Canis familiaris; experiment: Diuretic activity in mongrel dog […] assessed as urine K+ level per 6 hrs at 0.3 mg/kg, po as gelatin capsules (reference value: 1 equiv/6 hrs); assay type: functional, Canis lupus familiaris; outline: as §1
[6] = tested on: Canis familiaris; experiment: Diuretic activity in mongrel dog […] assessed as urine K+ level per 6 hrs at 1 mg/kg, po as gelatin capsules (reference value: 1 equiv/6 hrs); assay type: functional, Canis lupus familiaris; outline: as §1
[7] = tested on: Canis familiaris; experiment: Diuretic activity in mongrel dog anesthetized with sodium pentobarbital assessed as urine Na+ level at 10 mg/kg, iv measured after 15 to 45 mins post dose (reference value: 3 to 44 uequiv/min); assay type: functional, Canis lupus familiaris
Outline: (§2)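 Dogs given compound iv as the Na salt in water; clearance procedure per ref 1. Baseline is the mean of two 15-min clearance periods before dosing. Response is the mean of two consecutive 15-min periods of maximal Na+ excretion, usually 15–45 min after dosing. Values are from single representative experiments in a series of three or four dogs.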

[8] = tested on: Canis familiaris; experiment: Diuretic activity in mongrel dog anesthetized with sodium pentobarbital assessed as urine K+ level at 10 mg/kg, iv measured after 15 to 45 mins post dose (reference value: 10 to 44 uequiv/min); assay type: functional, Canis lupus familiaris; outline: as §2
[9] = tested on: Canis familiaris; experiment: Diuretic activity in mongrel dog anesthetized with sodium pentobarbital assessed as urine volume at 10 mg/kg, iv measured after 15 to 45 mins post dose (reference value: 1 to 5 ml/min); assay type: functional, Canis lupus familiaris; outline: as §2
[10] = tested on: Canis familiaris; experiment: Diuretic activity in mongrel dog anesthetized with sodium pentobarbital assessed as urine Cl- level at 10 mg/kg, iv measured after 15 to 45 mins post dose (reference value: 0 to 30 uequiv/min); assay type: functional, Canis lupus familiaris; outline: as §2
[11] = tested on: Canis familiaris; experiment: Diuretic activity in mongrel dog anesthetized with sodium pentobarbital assessed as urine Cl- level at 25 mg/kg, iv measured after 15 to 45 mins post dose (reference value: 0 to 30 uequiv/min); assay type: functional, Canis lupus familiaris; outline: as §2
[12] = tested on: Canis familiaris; experiment: Diuretic activity in mongrel dog anesthetized with sodium pentobarbital assessed as urine K+ level at 25 mg/kg, iv measured after 15 to 45 mins post dose (reference value: 10 to 44 uequiv/min); assay type: functional, Canis lupus familiaris; outline: as §2
[13] = tested on: Canis familiaris; experiment: Diuretic activity in mongrel dog anesthetized with sodium pentobarbital assessed as urine volume at 25 mg/kg, iv measured after 15 to 45 mins post dose (reference value: 1 to 5 ml/min); assay type: functional, Canis lupus familiaris; outline: as §2
[14] = tested on: Canis familiaris; experiment: Diuretic activity in mongrel dog anesthetized with sodium pentobarbital assessed as urine Na+ level at 25 mg/kg, iv measured after 15 to 45 mins post dose (reference value: 3 to 44 uequiv/min); assay type: functional, Canis lupus familiaris; outline: as §2
[15] = tested on: Canis familiaris; experiment: Diuretic activity in mongrel dog anesthetized with sodium pentobarbital assessed as urine Cl- level at 5 mg/kg, iv measured after 15 to 45 mins post dose (reference value: 0 to 30 uequiv/min); assay type: functional, Canis lupus familiaris; outline: as §2
[16] = tested on: Canis familiaris; experiment: Diuretic activity in mongrel dog anesthetized with sodium pentobarbital assessed as urine volume at 1 mg/kg, iv measured after 15 to 45 mins post dose (reference value: 1 to 5 ml/min); assay type: functional, Canis lupus familiaris; outline: as §2
[17] = tested on: Canis familiaris; experiment: Diuretic activity in mongrel dog anesthetized with sodium pentobarbital assessed as urine K+ level at 5 mg/kg, iv measured after 15 to 45 mins post dose (reference value: 10 to 44 uequiv/min); assay type: functional, Canis lupus familiaris; outline: as §2
[18] = tested on: Canis familiaris; experiment: Diuretic activity in mongrel dog anesthetized with sodium pentobarbital assessed as urine Cl- level at 1 mg/kg, iv measured after 15 to 45 mins post dose (reference value: 0 to 30 uequiv/min); assay type: functional, Canis lupus familiaris; outline: as §2
[19] = tested on: Canis familiaris; experiment: Diuretic activity in mongrel dog anesthetized with sodium pentobarbital assessed as urine Na+ level at 5 mg/kg, iv measured after 15 to 45 mins post dose (reference value: 3 to 44 uequiv/min); assay type: functional, Canis lupus familiaris; outline: as §2
[20] = tested on: Canis familiaris; experiment: Diuretic activity in mongrel dog anesthetized with sodium pentobarbital assessed as urine K+ level at 1 mg/kg, iv measured after 15 to 45 mins post dose (reference value: 10 to 44 uequiv/min); assay type: functional, Canis lupus familiaris; outline: as §2
[21] = tested on: Canis familiaris; experiment: Diuretic activity in mongrel dog anesthetized with sodium pentobarbital assessed as urine volume at 5 mg/kg, iv measured after 15 to 45 mins post dose (reference value: 1 to 5 ml/min); assay type: functional, Canis lupus familiaris; outline: as §2
[22] = tested on: Canis familiaris; experiment: Diuretic activity in mongrel dog anesthetized with sodium pentobarbital assessed as urine Na+ level at 1 mg/kg, iv measured after 15 to 45 mins post dose (reference value: 3 to 44 uequiv/min); assay type: functional, Canis lupus familiaris; outline: as §2
[23] = tested on: Canis familiaris; experiment: Diuretic activity in mongrel dog […] assessed as urine K+ level per 6 hrs at 10 mg/kg, po as gelatin capsules (reference value: 1 equiv/6 hrs); assay type: functional, Canis lupus familiaris; outline: as §1
[24] = tested on: Canis familiaris; experiment: Diuretic activity in mongrel dog […] assessed as urine Cl- level per 6 hrs at 10 mg/kg, po as gelatin capsules (reference value: 2 equiv/6 hrs); assay type: functional, Canis lupus familiaris; outline: as §1
[25] = tested on: Canis familiaris; experiment: Diuretic activity in mongrel dog […] assessed as urine Na+ level per 6 hrs at 10 mg/kg, po as gelatin capsules (reference value: 2 equiv/6 hrs); assay type: functional, Canis lupus familiaris; outline: as §1
[26] = tested on: Canis familiaris; experiment: Diuretic activity in mongrel dog […] assessed as urine Na+ level per 6 hrs at 5 mg/kg, po as gelatin capsules (reference value: 2 equiv/6 hrs); assay type: functional, Canis lupus familiaris; outline: as §1
[27] = tested on: Canis familiaris; experiment: Diuretic activity in mongrel dog […] assessed as urine Cl- level per 6 hrs at 5 mg/kg, po as gelatin capsules (reference value: 2 equiv/6 hrs); assay type: functional, Canis lupus familiaris; outline: as §1
[28] = tested on: Canis familiaris; experiment: Diuretic activity in mongrel dog […] assessed as urine K+ level per 6 hrs at 5 mg/kg, po as gelatin capsules (reference value: 1 equiv/6 hrs); assay type: functional, Canis lupus familiaris; outline: as §1

| Compound | Activity [7] | Activity [8] | Activity [9] | Activity [10] | other results |
| --- | --- | --- | --- | --- | --- |
| C=C(CC)C(=O)c1ccc(OCC(=O)O)c(Cl)c1Cl [ETHACRYNIC ACID] |  |  |  |  | Activity [1]: 8 equiv; Activity [2]: 21 equiv; Activity [3]: 26 equiv; Activity [4]: 10 equiv; Activity [5]: 2 equiv; Activity [6]: 5 equiv |
| CC(=C(C#N)C#N)c1ccc(OCC(=O)O)c(Cl)c1Cl | 123 uEq/min | 38 uEq/min | 2 mL/min | 125 uEq/min |  |
| N#C/C(=C\c1ccc(OCC(=O)O)c(Cl)c1Cl)C(N)=O | 180 uEq/min | 35 uEq/min | 4 mL/min | 88 uEq/min |  |
| N#CC(C#N)=Cc1ccc(OCC(=O)O)c(Cl)c1Cl | 736 uEq/min | 100 uEq/min | 5 mL/min | 665 uEq/min |  |
| CCOC(=O)/C(C#N)=C/c1ccc(OCC(=O)O)cc1 | 25 uEq/min | 29 uEq/min | 2 mL/min | 25 uEq/min | Activity [11]: 16 uEq/min; Activity [12]: 43 uEq/min; Activity [13]: 1 mL/min; Activity [14]: 79 uEq/min |
| C=Cc1ccc(OCC(=O)O)c(Cl)c1Cl | 34 uEq/min | 29 uEq/min | 1 mL/min | 2 uEq/min |  |
| CCOC(=O)C(=Cc1ccc(OCC(=O)O)cc1)C(=O)OCC |  |  |  |  | Activity [11]: 20 uEq/min; Activity [12]: 45 uEq/min; Activity [13]: 1 mL/min; Activity [14]: 44 uEq/min |
| N#C/C(=C\c1ccc(OCC(=O)O)c(Cl)c1Cl)C(=O)O | 38 uEq/min | 32 uEq/min | 1 mL/min | 29 uEq/min |  |
| CCOC(=O)C(=Cc1ccc(OCC(=O)O)c(Cl)c1Cl)C(=O)OCC |  |  |  |  | Activity [15]: 261 uEq/min; Activity [16]: 2 mL/min; Activity [17]: 113 uEq/min; Activity [18]: 198 uEq/min; Activity [19]: 313 uEq/min; Activity [20]: 54 uEq/min; Activity [21]: 4 mL/min; Activity [22]: 200 uEq/min |
| O=C(O)COc1ccc(/C=C2\C(=O)C3CCN2CC3)c(Cl)c1Cl | 172 uEq/min | 70 uEq/min | 4 mL/min | 115 uEq/min |  |
| N#C/C(=C\c1ccc(OCC(=O)O)c(Cl)c1Cl)S(N)(=O)=O |  |  |  |  | Activity [23]: 4 equiv; Activity [24]: 6 equiv; Activity [25]: 6 equiv |
| O=C(O)COc1ccc(/C=C(/C(=O)Oc2ccccc2)S(=O)(=O)Oc2ccccc2)c(Cl)c1Cl |  |  |  |  | Activity [23]: 2 equiv; Activity [24]: 6 equiv; Activity [25]: 6 equiv |
| CC(=O)/C(=C/c1ccc(OCC(=O)O)c(Cl)c1Cl)S(=O)(=O)c1ccccc1 | 183 uEq/min | 58 uEq/min | 3 mL/min | 166 uEq/min |  |
| N#CC(C#N)=Cc1ccc(OCC(=O)O)cc1 | 64 uEq/min | 10 uEq/min | 2 mL/min | 45 uEq/min |  |
| N#CC(C#N)=Cc1ccc(OCC(=O)O)cc1Cl | 14 uEq/min | 34 uEq/min | 2 mL/min | 14 uEq/min |  |
| CS(=O)(=O)C(=Cc1ccc(OCC(=O)O)c(Cl)c1Cl)S(C)(=O)=O |  |  |  |  | Activity [11]: 34 uEq/min; Activity [12]: 48 uEq/min; Activity [13]: 3 mL/min; Activity [14]: 31 uEq/min |
| NC(=O)C(=Cc1ccc(OCC(=O)O)c(Cl)c1Cl)C(N)=O | 195 uEq/min | 86 uEq/min | 3 mL/min | 145 uEq/min |  |
| N#C/C=C/c1ccc(OCC(=O)O)c(Cl)c1Cl | 448 uEq/min | 59 uEq/min | 6 mL/min | 484 uEq/min | Activity [26]: 12 equiv; Activity [27]: 17 equiv; Activity [28]: 4 equiv |
